ChEMBL document CHEMBL1143134, “The number and distances of positive charges of polyamine side chains in a series of perylene diimides significantly influence their ability to induce G-quadruplex structures and inhibit human telomerase” (Bioorg Med Chem, 2008)
Active and inactive are the calls of the source. The rule behind the calls is not given here.

Tests used:
[1] = biological target: Telomerase reverse transcriptase (Homo sapiens) (UniProt O14746); assay: Inhibition of human telomerase by TRAP assay
Summary of the method: (§1)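 Cell-free modified TRAP assay using TSG4 primer and HeLa cell extract in TRAP buffer (20 mM Tris-HCl pH 8.3, 1.5 mM MgCl2, 68 mM KCl, 0.05% Tween 20, 1 mM EGTA). Compounds (2–20 µM) preincubated with primer for 2 h at 30 °C before extract was added. A 130-bp internal standard controls PCR efficiency. Percent inhibition from at least three independent experiments.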

[2] = biological target: Telomerase reverse transcriptase (Homo sapiens) (UniProt O14746); assay: Inhibition of human telomerase at 2 uM by TRAP assay; summary of the method: as §1

Telomerase reverse transcriptase (Homo sapiens), sequence (O14746 whole entry): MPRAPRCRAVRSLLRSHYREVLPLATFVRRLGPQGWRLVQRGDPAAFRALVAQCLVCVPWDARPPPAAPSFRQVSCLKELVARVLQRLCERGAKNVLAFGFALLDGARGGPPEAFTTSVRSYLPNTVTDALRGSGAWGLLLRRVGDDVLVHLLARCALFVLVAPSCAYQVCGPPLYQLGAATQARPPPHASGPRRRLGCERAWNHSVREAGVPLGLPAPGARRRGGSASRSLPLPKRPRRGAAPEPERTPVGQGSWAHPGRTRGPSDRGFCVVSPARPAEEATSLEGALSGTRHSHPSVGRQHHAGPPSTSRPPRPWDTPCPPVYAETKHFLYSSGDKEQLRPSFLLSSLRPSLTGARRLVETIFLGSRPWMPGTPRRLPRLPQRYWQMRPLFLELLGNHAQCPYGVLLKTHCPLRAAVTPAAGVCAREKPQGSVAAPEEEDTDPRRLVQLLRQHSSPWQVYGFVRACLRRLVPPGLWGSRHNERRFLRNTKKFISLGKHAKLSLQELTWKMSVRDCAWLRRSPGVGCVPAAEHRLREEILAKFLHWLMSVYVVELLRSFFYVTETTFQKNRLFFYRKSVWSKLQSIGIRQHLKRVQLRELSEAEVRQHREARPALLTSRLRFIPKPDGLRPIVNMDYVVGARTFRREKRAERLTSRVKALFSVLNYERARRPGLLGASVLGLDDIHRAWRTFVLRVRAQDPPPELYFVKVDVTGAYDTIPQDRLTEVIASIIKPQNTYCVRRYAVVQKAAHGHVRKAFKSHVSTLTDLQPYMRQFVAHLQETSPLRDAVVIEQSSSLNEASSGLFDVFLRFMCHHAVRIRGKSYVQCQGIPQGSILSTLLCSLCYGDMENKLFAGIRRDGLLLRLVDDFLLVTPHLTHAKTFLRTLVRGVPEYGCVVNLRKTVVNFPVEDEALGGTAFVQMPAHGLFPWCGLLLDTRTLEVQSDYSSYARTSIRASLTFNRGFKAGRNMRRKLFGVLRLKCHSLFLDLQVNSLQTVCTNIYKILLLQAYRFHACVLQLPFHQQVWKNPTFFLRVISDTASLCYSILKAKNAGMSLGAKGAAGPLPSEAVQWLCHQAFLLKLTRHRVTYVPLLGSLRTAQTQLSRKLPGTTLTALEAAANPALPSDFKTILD

Activity [1]	inhibition [2]	Structure (SMILES)
Active		CC(=O)NCCCNCCCCNCCN1C(=O)c2ccc3c4ccc5c6c(ccc(c7ccc(c2c37)C1=O)c64)C(=O)N(CCNCCCCNCCCNC(C)=O)C5=O
	30%	NCCCNCCCCNCCN1C(=O)c2ccc3c4ccc5c6c(ccc(c7ccc(c2c37)C1=O)c64)C(=O)N(CCNCCCCNCCCN)C5=O
